# Measurements as given in ChEMBL document CHEMBL3272327, “Hypocholesterolemic activity of 1,3-bis(substituted phenoxy)-2-propanones” (J Med Chem, 1976).
# Assays:
# [1] = test system: Rattus norvegicus; experiment: Hypocholesterolemic activity in rat assessed as [14C]palmitic acid level in urine at 10 mg/kg/day administered for 1 week measured after 22 hrs on day 7 by scintillation counting analysis (reference value: 3.31 +/- 1.37%); type: functional
# Procedure, shortened: (§1)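 Male Sprague-Dawley rats on lab chow dosed orally once daily for 1 week at 10 mg/kg/day, suspended in 1% CMC, or given vehicle alone. On day 7, 5 μCi [1-14C]palmitic acid given orally. Killed after 22 hr; organs made into 10% water homogenates. Aliquots of 0.1 cc of homogenate, urine, blood or feces were digested and scintillation counted. Output is % of dose per tissue, N = 6.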
# [2] = test system: Rattus norvegicus; experiment: Effect on body weight in rat at 5 mg/kg/day administered for 16 days measured on day 16 (reference value: 233 +/- 16 gms); type: ADME, organism-based; details: in vivo, 384 h
# Procedure, shortened: (§2)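 Male Sprague-Dawley rats with chow and water ad libitum. Compound suspended in 1% CMC-water and given orally by intubation needle at 11:00 a.m., 1, 5, 10 or 50 mg/kg/day, for 16 days. Body weight (g) recorded on days 0, 7 and 16. N = 8.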
# [3] = test system: Rattus norvegicus; experiment: Effect on brain weight in rat at 10 mg/kg/day administered for 16 days measured 24 hrs after last drug dosage relative to total body weight (reference value: 0.67 +/- 0.05%); type: ADME, organism-based; details: in vivo
# [4] = test system: Rattus norvegicus; experiment: Hypocholesterolemic activity in rat assessed as serum triglyceride level at 10 mg/kg/day administered for 8 days (reference value: 100 +/- 15%); type: functional
# Procedure, shortened: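 Male Sprague-Dawley rats dosed orally at 10 mg/kg/day in 1% CMC. Serum triglycerides were measured with a stat pack kit after 8 days of dosing. Expressed as percent of vehicle control, N = 8; Student's t test.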
# [5] = test system: Rattus norvegicus; experiment: Effect on food intake in rat at 5 mg/kg/day measured during first week (reference value: 19.1 +/- 1.7 gms); type: ADME, organism-based; details: in vivo
# Procedure, shortened: (§3)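 Male rats dosed orally at 1, 5, 10 or 50 mg/kg/day in 1% CMC. Average food intake in grams per rat per week measured over a 2-week period, first and second weeks reported separately. N = 8, Student's t test against the 1% CMC control.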
# [6] = test system: Rattus norvegicus; experiment: Effect on kidney weight in rat at 5 mg/kg/day administered for 16 days measured 24 hrs after last drug dosage relative to total body weight (reference value: 0.92 +/- 0.04%); type: ADME, organism-based; details: in vivo
# [7] = test system: Rattus norvegicus; experiment: Effect on glycogen content in rat liver at 10 mg/kg/day administered for 16 days (reference value: 100 +/- 24%); type: ADME, organism-based; details: in vivo, 384 h
# [8] = test system: Rattus norvegicus; experiment: Hypocholesterolemic activity in rat assessed as [14C]palmitic acid level in chyme at 10 mg/kg/day administered for 1 week measured after 22 hrs on day 7 by scintillation counting analysis (reference value: 0.41+/- 0.17%); type: functional; procedure, shortened: as §1
# [9] = test system: Rattus norvegicus; experiment: Uterotrophic activity in ovariectomized Sprague-Dawley rat assessed as uterine weight administered for 3 days (reference value: 100 +/- 27%); type: organism-based, Uterus; details: in vivo, 72 h
# [10] = test system: Rattus norvegicus; experiment: Hypocholesterolemic activity in rat assessed as [14C]cholesterol level in chyme at 10 mg/kg/day administered for 1 week measured after 22 hrs on day 7 by scintillation counting analysis (reference value: 8.72 +/- 4.95%); type: functional
# Procedure, shortened: (§4)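 Male rats were dosed orally for 1 week (10 mg/kg/day) or with 1% CMC. On day 7 they received 5 μCi [4-14C]cholesterol orally and were killed after 22 hr. Organs were homogenized (10% in water); 0.1-cc aliquots of homogenate, urine, blood or feces were digested with Protosol. Samples were counted in toluene/Triton X-100 (2:1) scintillant with 0.4% PPO and 0.01% POPOP. Results are % of dose per tissue, N = 6.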
# [11] = test system: Rattus norvegicus; experiment: Effect on food intake in rat at 10 mg/kg/day measured during first week (reference value: 19.1 +/- 1.7 gms); type: ADME, organism-based; details: in vivo; procedure, shortened: as §3
# [12] = test system: Rattus norvegicus; experiment: Effect on brain weight in rat at 5 mg/kg/day administered for 16 days measured 24 hrs after last drug dosage relative to total body weight (reference value: 0.67 +/- 0.05%); type: ADME, organism-based; details: in vivo
# [13] = test system: Rattus norvegicus; experiment: Increase in lipase level in rat serum at 10 mg/kg/day administered for 16 days relative to control; type: functional
# Procedure, shortened: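 Male Sprague-Dawley rats on rodent chow and water ad libitum; compound suspended in 1% CMC-H2O, 10 mg/kg/day by oral intubation, dose set from weekly weights; controls given 1% CMC. Serum lipase measured with a commercial serum lipase kit after 16 days of dosing; value given as percent of control, N = 8; p by Student's t test.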
# [14] = test system: Rattus norvegicus; experiment: Effect on heart weight in rat at 1 mg/kg/day administered for 16 days measured 24 hrs after last drug dosage relative to total body weight (reference value: 0.37 +/- 0.04%); type: ADME, organism-based; details: in vivo
# [15] = test system: Rattus norvegicus; experiment: Hypocholesterolemic activity in rat assessed as [14C]cholesterol level in heart at 10 mg/kg/day administered for 1 week measured after 22 hrs on day 7 by scintillation counting analysis (reference value: 0.39 +/- 0.13%); type: functional; procedure, shortened: as §4
# [16] = test system: Rattus norvegicus; experiment: Effect on lipid content in rat liver at 10 mg/kg/day administered for 16 days (reference value: 100 +/- 16%); type: ADME, organism-based; details: in vivo, 384 h
# [17] = test system: Rattus norvegicus; experiment: Hypocholesterolemic activity in rat assessed as [14C]cholesterol level in kidney at 10 mg/kg/day administered for 1 week measured after 22 hrs on day 7 by scintillation counting analysis (reference value: 0.69 +/- 0.27%); type: functional; procedure, shortened: as §4
# [18] = test system: Rattus norvegicus; experiment: Effect on brain weight in rat at 1 mg/kg/day administered for 16 days measured 24 hrs after last drug dosage relative to total body weight (reference value: 0.67 +/- 0.05%); type: ADME, organism-based; details: in vivo
# [19] = test system: Rattus norvegicus; experiment: Effect on vesicular gland weight in rat at 50 mg/kg/day administered for 16 days measured 24 hrs after last drug dosage relative to total body weight (reference value: 0.10 +/- 0.04%); type: ADME, organism-based; details: in vivo
# [20] = test system: Rattus norvegicus; experiment: Hypocholesterolemic activity in rat assessed as [14C]palmitic acid level in vas deferens at 10 mg/kg/day administered for 1 week measured after 22 hrs on day 7 by scintillation counting analysis (reference value: 0.23 +/- 0.05%); type: functional; procedure, shortened: as §1
# [21] = test system: Rattus norvegicus; experiment: Hypocholesterolemic activity in Sprague-Dawley rat assessed as serum cholesterol level at 50 mg/kg/day, po administered via intubation measured on day 16 by Liebermann-Burchard reaction (reference value: 100 +/- 8%); type: functional
# [22] = test system: Rattus norvegicus; experiment: Effect on body weight in rat at 10 mg/kg/day administered for 16 days measured on day 7 (reference value: 173 +/- 12 gms); type: ADME, organism-based; details: in vivo, 384 h; procedure, shortened: as §2
# [23] = test system: Rattus norvegicus; experiment: Hypocholesterolemic activity in Sprague-Dawley rat assessed as serum cholesterol level at 10 mg/kg/day, po administered via intubation measured on day 10 by Liebermann-Burchard reaction (reference value: 100%); type: functional
# [24] = test system: Rattus norvegicus; experiment: Hypocholesterolemic activity in Sprague-Dawley rat assessed as serum cholesterol level at 5 mg/kg/day, po administered via intubation measured on day 10 by Liebermann-Burchard reaction (reference value: 100 +/- 7%); type: functional
# [25] = test system: Rattus norvegicus; experiment: Effect on body weight in rat at 50 mg/kg/day administered for 16 days measured on day 16 (reference value: 233 +/- 16 gms); type: ADME, organism-based; details: in vivo, 384 h; procedure, shortened: as §2
# [26] = test system: Rattus norvegicus; experiment: Effect on adrenal gland weight in rat at 10 mg/kg/day administered for 16 days measured 24 hrs after last drug dosage relative to total body weight (reference value: 0.015 +/- 0.003%); type: ADME, organism-based; details: in vivo
# [27] = test system: Rattus norvegicus; experiment: Effect on heart weight in rat at 50 mg/kg/day administered for 16 days measured 24 hrs after last drug dosage relative to total body weight (reference value: 0.37 +/- 0.04%); type: ADME, organism-based; details: in vivo
structure (smiles),measurement,setting,value
Cc1ccc(OCC(=O)COc2ccc(C)cc2)cc1,Activity,[1],1.82%
same,Activity,[2],241 g
same,Activity,[3],0.71%
same,Activity,[4],70%
same,Activity,[5],18.8 g
same,Activity,[6],0.88%
same,Activity,[7],118%
same,Activity,[8],2%
same,Activity,[9],82%
same,Activity,[10],9.21%
same,Activity,[11],18.2 g
same,Activity,[12],0.73%
same,fold change (FC),[13],2
same,Activity,[14],0.38%
same,Activity,[15],0.58%
same,Activity,[16],88%
same,Activity,[17],1.29%
same,Activity,[18],0.74%
same,Activity,[19],0.15%
same,Activity,[20],0.5%
same,Activity,[21],44%
same,Activity,[22],164 g
same,Activity,[23],50%
same,Activity,[24],58%
same,Activity,[25],232 g
same,Activity,[26],0.016%
same,Activity,[27],0.4%
